Experimental data from ChEMBL document CHEMBL1148348, “New manzamine alkaloids from an Indo-Pacific sponge. Pharmacokinetics, oral availability, and the significant activity of several manzamines against HIV-I, AIDS opportunistic infections, and inflammatory diseases” (J Med Chem, 2004).
Values after ≈ are worked out from the molar mass of the structure shown.

Columns and labels:
Staphylococcus aureus [1] = assay: Inhibitory concentration against methicillin-resistant Staphylococcus aureus; Not active; type: functional, organism-based
Staphylococcus aureus [2] = assay: Inhibitory concentration against Staphylococcus aureus; Not active; type: functional, organism-based
[3] = test system: Mycobacterium intracellulare; assay: Inhibitory concentration against Mycobacterium intracellular; Not active; type: functional, organism-based
Cryptococcus neoformans [4] = assay: Inhibitory concentration against Cryptococcus neoformans; Not active; type: functional, organism-based
[5] = test system: Human immunodeficiency virus 1; assay: Effective concentration against HIV-1; type: functional, organism-based
Staphylococcus aureus [6] = assay: Minimal inhibitory concentration against Staphylococcus aureus; Range is 0.5-6.25 ug/mL; type: functional
Staphylococcus aureus [7] = assay: Minimal inhibitory concentration against methicillin-resistant Staphylococcus aureus; Range is 0.5-6.25 ug/mL; type: functional
[8] = Partition coefficient (logP); type: physicochemical; conditions: octanol/water
[9] = test system: Mycobacterium intracellulare; assay: Inhibitory concentration against Mycobacterium intracellular; type: functional, organism-based
[10] = Cmax in rats; type: ADME, organism-based; conditions: rat, in vivo
[11] = test system: Mycobacterium intracellulare; assay: Minimal inhibitory concentration against Mycobacterium intracellular; Range is 0.5-6.25 ug/mL; type: functional
Cryptococcus neoformans [12] = assay: Inhibitory concentration against Cryptococcus neoformans; type: functional, organism-based
Staphylococcus aureus [13] = assay: Inhibitory concentration against methicillin-resistant Staphylococcus aureus; type: functional, organism-based
[14] = Apparent volume of distribution at 10 mg/kg in rat upon intravenous administration; type: ADME, organism-based; design: dose 10 mg/kg, route intravenous; conditions: in vivo
In short: (§1)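 Male Sprague-Dawley rats (280-320 g), jugular/carotid cannulated the day before, fasted until 12 h post-dose. Given 10 mg/kg iv as a 5 min jugular infusion, approx. 3 mg/mL in 10% v/v ethanol/50 mM tartrate buffer pH 3.0. Carotid blood sampled over 96 h; plasma by validated HPLC/MS (LOQ 10 ng/mL). Parameters estimated from mean plasma concentrations, n = 3.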

[15] = Half-life at 10 mg/kg in rat upon intravenous administration; type: ADME, organism-based; design: dose 10 mg/kg, route intravenous; conditions: in vivo; in short: as §1
Staphylococcus aureus [16] = assay: Inhibitory concentration against Staphylococcus aureus; type: functional, organism-based
[17] = Tmax in rats; type: ADME, organism-based; conditions: rat, in vivo
[18] = Oral bioavailability in rat; type: ADME, organism-based; conditions: in vivo
[19] = Plasma clearance at 10 mg/kg in rat upon intravenous administration; type: ADME, organism-based; design: dose 10 mg/kg, route intravenous; in short: as §1
Rattus norvegicus [20] = species: Rattus norvegicus; assay: Inhibitory activity against superoxide anion generation in rat neonatal brain microglia cells; type: functional, cell-based
In short: (§2)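 Rat neonatal brain microglia stimulated with phorbol ester. Release of superoxide anion or thromboxane B2 is measured, and inhibition is expressed as IC50.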

[21] = Inhibitory activity against thromboxane B2; design: species or system Rattus norvegicus; in short: as §2
Rattus norvegicus [22] = species: Rattus norvegicus; assay: Concentration for 50% increase in lactate dehydrogenase release in rat neonatal brain microglia cells; type: functional
In short: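 Lactate dehydrogenase released from rat neonatal brain microglia serves as the marker of cell toxicity. The value is expressed as LDH50.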

Row | SMILES | IC50 (Staphylococcus aureus [1]) | IC50 (Staphylococcus aureus [2]) | IC50 [3] | IC50 (Cryptococcus neoformans [4]) | EC50 [5] [µM] | also measured
1 | C1=C(c2[nH]ccc3c4ccccc4nc2-3)[C@@H]2CCN3CCCC/C=C\CC[C@]14O[C@@H]1CCC/C=C\[C@H]5C[C@@]2(C3)[C@H]4N51 [12,28-OXAMANZAMINE A] | Not Active | Not Active | Not Active | Not Active | 22.2 | 
2 | O=C1CCCN2[C@@H](CC1)C[C@]13CN4CCCC/C=C\CC[C@](O)(C=C(c5nccc6c5[nH]c5ccccc56)C1CC4)[C@H]23 (stereo partly specified) [MANZAMINE E] | Not Active | Not Active |  | Not Active |  | 
3 | OC1=C[C@@]2(O)CC/C=C\CCCCN3CC[C@@H]1[C@]1(C[C@@H]4/C=C\CCCCN4[C@H]12)C3 [IRCINOL A] |  | Not Active |  | Not Active |  | 
4 | Cc1cn([C@H]2C[C@H](N=[N+]=[N-])[C@@H](CO)O2)c(=O)[nH]c1=O [ZIDOVUDINE] |  |  |  |  | 0.004 | 
5 | Oc1cccc2c3cc[nH]c(C4=C[C@]56CC/C=C\CCCCN7CC[C@@H]4[C@]4(C[C@@H]8/C=C\CCC[C@@H](O5)N8[C@H]46)C7)c-3nc12 [12,28-OXA-8-HYDROXY-MANZAMINE A] | Not Active | Not Active | Not Active | Not Active |  | 
6 | O[C@]12C=C(c3[nH]ccc4c5ccccc5nc3-4)[C@@H]3CCN(CCCC/C=C\CC1)C[C@@]31C[C@@H]3/C=C\CCCCN3[C@H]12 [MANZAMINE] |  |  |  |  | 4.2 | MIC (Staphylococcus aureus [6]): < 6.25 µg/mL; MIC (Staphylococcus aureus [7]): < 6.25 µg/mL; logP [8]: 8.34; IC50 [9]: 0.35 µg/mL (≈ 0.638 µM); Cmax [10]: 1070 ng/mL; MIC [11]: < 6.25 µg/mL; IC50 (Cryptococcus neoformans [12]): 3 µg/mL (≈ 5.47 µM); IC50 (Staphylococcus aureus [13]): 0.7 µg/mL (≈ 1.28 µM); Vd [14]: 23.7 L/kg; half-life [15]: 53.7 h; IC50 (Staphylococcus aureus [16]): 0.5 µg/mL (≈ 0.911 µM); Tmax [17]: 10 h; bioavailability [18]: 20.6%; clearance [19]: 5.1 mL/min/kg
7 | Oc1cccc2c1[nH]c1c(C3=C[C@@]4(O)CC/C=C\CCCCN5CC[C@@H]3[C@]3(CC6/C=C\CCCCN6[C@H]34)C5)nccc12 (stereo partly specified) |  |  |  |  |  | IC50 (Rattus norvegicus [20]): > 30 µM; MIC (Staphylococcus aureus [6]): < 6.25 µg/mL; IC50 [21]: > 30 µM; LDH50 (Rattus norvegicus [22]): >30 µM; MIC [11]: < 6.25 µg/mL
8 | O=C1CCCN2[C@@H](CC1)C[C@]13CN4CCCC/C=C\CC[C@](O)(C=C(c5nccc6c5[nH]c5c(O)cccc56)C1CC4)[C@H]23 (stereo partly specified) [MANZAMINE F] | Not Active | Not Active |  |  |  | 
9 | O=CC1=C[C@@]2(O)CC/C=C\CCCCN3CC[C@@H]1[C@]1(C[C@@H]4/C=C\CCCCN4[C@H]12)C3 [IRCINAL] | Not Active | Not Active | Not Active | Not Active |  | 
